CAL PDZ FP-1: blocks peptide binding to human CAL PDZ domain; purified CAL PDZ, TMR-peptide fluorescence polarization, 1 h; 330,000 compounds, 0.02% hits; inhibition, % at 20 µM; Q9HD26; AID 504414;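 active = highest replicate inhibition of at least 40%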;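 note: plate controls were DMSO neutral control wells for no effect and unlabeled competitor peptide control wells for full effect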
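material = purified tagged CAL PDZ domain construct (CerCALP) | compound dosing = 20 µM, one dose | times = 1 h at RT | measured by = fluorescence polarization from S- and P-plane intensities, G-factor corrected | read-out = inhibition from polarization loss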
ARNT TACC3 PPI: ARNT/TACC3 interaction disruption; Q9Y6A5; AlphaScreen His-ARNT PAS-B/GST-TACC3 binding, luminescence; TACC3 fragment carries E629A point mutation; inhibition, % at 9.99 µM; 390,000 compounds, 0.66% hits; AID 623870;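 active = mean inhibition of replicates at least 50% and at least half of replicates each reaching 50%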;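 note: 0% = complete ARNT plus TACC3 wells and 100% = ARNT alone without TACC3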
F508del corr: correctors of CFTR F508del function in bronchial epithelial cells; CFBE cells, YFP halide quenching; stimulated with forskolin plus potentiator P3; % fluorescence drop versus neutral controls; activity (quench increase), % at 7.58 µM; 350,000 compounds, 0.36% hits;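 active = mean added fluorescence quench of at least 8% versus neutral control, with both replicates also reaching 8%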;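 note: cells transiently co-express mutant CFTR-F508del with the halide-sensitive YFP; corrector assay measuring rescue of mutant channel to the surface after 24 h compound exposure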
CAL PDZ FP-2: inhibitors of human CAL PDZ peptide binding. purified CAL PDZ, TMR-peptide fluorescence polarization, 1 h. inhibition, % at 24.9 µM. 300,000 compounds, 0.92% hits. AID 602252;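 active = mean inhibition of at least 30% with at least half of replicates also reaching 30%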;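 note: 0% = DMSO neutral control and 100% = excess unlabeled competitor peptide PRC23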
miR-122 sensor: blocks miR-122 activity in Huh7 sensor cells; Huh7 miR-122 Renilla luciferase sensor, 48 h; neutral wells = 0, positive control = 100; activation (reporter increase), % at 12.5 µM; 340,000 compounds, 0.3% hits;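 active = mean replicate activation score at least 90 and every replicate individually at or above 90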;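 note: higher luciferase means less miR-122 activity so hits act as miR-122 inhibitors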
PGC1a acetyl inh: modulators of PGC1a acetylation; U2OS PGC1a acetylation, AlphaScreen anti-acetyl-lysine; with virally co-expressed GCN5 acetyltransferase; inhibition, % at 15.6 µM; 350,000 compounds, 0.17% hits;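 active = every replicate shows inhibition of at least 40%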;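 note: 0% = neutral control wells and 100% = positive control wells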
* marks the source's active call; other numbers are inactive results; / = no result shown; + = active, no number; [ ] = remark or other dose. In the library only some 1.7% were active in any assay of this set; here they are far more common.

SMILES	CAL PDZ FP-1	ARNT TACC3 PPI	F508del corr	CAL PDZ FP-2	miR-122 sensor	PGC1a acetyl inh
N#Cc1ccc(-c2csc(NC3=NCCCCC3)n2)cc1	-1	21	-2	0	/	/
CNC[C@H]1Oc2ccc(NC(=O)Nc3ccccc3)cc2C(=O)N([C@@H](C)CO)C[C@@H]1C	/	4	-4	/	1[16.7 µM]	1
CC1=CC2(CO)C(=O)[C@]3(CO3)[C@H]1[C@H]1[C@]2(C)C=C(CO)C(=O)[C@]12CO2	/	/	-1	/	/	-28
CCCC(=O)Nc1ccc2c(c1)C(=O)N(C)C[C@@H](OC)[C@H](C)CN(C(=O)c1ccncc1)[C@@H](C)CO2	/	-11	0	/	/	1
CCC(=O)N[C@@H]1CC[C@H](CC(=O)NCc2cc(F)cc(F)c2)O[C@H]1CO	/	-12	-1	/	-11[16.7 µM]	5
CCOC(=O)N1CCC(NC(=O)c2ccc3c(c2)N=C(C)c2c(C)ccc(C)c2S3)CC1	-3	/	11*	-6	74	-22
COCC(=O)N1C[C@@H]2[C@H](c3ccccc31)[C@H](CO)N2Cc1ccc(OC)cc1	/	-5	10*	/	-5[16.7 µM]	9
COC(=O)[C@H](CC(C)C)N1Cc2cc(OC)cc(OC)c2-c2ccccc2S1(=O)=O	0	-2	2	51*	4	-20
CO[C@@H]1CN(C)C(=O)c2ccc(NS(C)(=O)=O)cc2OC[C@@H](C)N(CC2CCOCC2)C[C@H]1C	/	-9	1	/	8[16.7 µM]	11
Cc1ccc(/C=N/Nc2nncc(-c3ccccc3)n2)o1	0	-3	4	3	7	-9
O=C(O)Cn1c(-c2ccccc2)cc2ccccc21	0	-19	1	62*	-3	/
O=C(COC(=O)CCCN1C(=O)c2ccccc2C1=O)Nc1ncc(Cl)cc1Cl	-1	-2	/	40*	-3	-8
C[C@@H]1CN([C@@H](C)CO)C(=O)Cc2cc(NC(=O)Nc3cccc4ccccc34)ccc2O[C@@H]1CN(C)Cc1ccc(C(=O)O)cc1	/	+	0	/	6[16.7 µM]	2
Cc1nnc(SC(C)C#N)n1-c1ccccc1 (stereo unspecified)	0	-10	0	76*	/	-5
O=C(C[C@H]1CC[C@@H](NC(=O)Nc2ccccc2)[C@@H](CO)O1)NCc1ccccn1	/	-7	-1	/	/	14
COc1ccc(C2=Nn3c(nnc3-c3ccccc3F)SC2)cc1OC1CCCC1	-9	/	13*	-9	-1	-4
C[C@@H]1CCCCO[C@@H](CN(C)C(=O)c2ccccc2)[C@H](C)CN([C@@H](C)CO)C(=O)c2cc(NC(=O)C3CCCCC3)ccc2O1	/	-8	0	/	-13[16.7 µM]	-2
CCN=c1scc(C)n1/N=C/c1ccc(O)c(O)c1O	2	79*	/	2	-8	1
Cc1cc(Nc2ccccc2)nc(-c2ccccc2O)n1	0	0	/	1	2	-7
CCOCCCNC(=O)CN1C(=O)/C(=C/c2ccccc2C)Sc2ccccc21	-1	-16	0	31*	4	/
C[C@@H]1CN([C@H](C)CO)C(=O)c2cccc(NC(=O)c3ccc(-c4nccs4)cc3)c2O[C@H]1CN(C)C(=O)Nc1ccccc1	/	19*	-2	/	0[16.7 µM]	2
O=C(C[C@H]1C[C@H]2c3cc(NC(=O)Nc4ccc(F)cc4)ccc3O[C@H]2[C@@H](CO)O1)NC1CCCCC1	/	2	1	/	3[16.7 µM]	2
Fc1ccc(/C=N/NC(=S)Nc2ccc(Cl)cc2Cl)cc1	0	-4	10*	-2	/	-9
Cc1cc(F)ccc1NCc1ccc([N+](=O)[O-])cc1	-1	-1	3	46*	/	-3
Cc1cc(=O)n2nc(N3CCC(C(=O)NCc4ccccc4Cl)CC3)sc2n1	-1	/	0	5	-7	-9
SMILES	CAL PDZ FP-1	ARNT TACC3 PPI	F508del corr	CAL PDZ FP-2	miR-122 sensor	PGC1a acetyl inh
CCCNC(=O)Nc1ccc2c(c1)C(=O)N(C)C[C@H](OC)[C@H](C)CN(S(C)(=O)=O)[C@@H](C)CO2	/	/	-1	/	/	7
O=C(O)CCC(=O)N1CCN(S(=O)(=O)c2ccc3ccccc3c2)CC1	-2	/	-1	-2	-5	/
Clc1ccc(OCc2nc(-c3ccccn3)no2)c(Br)c1	0	-9	2	3	-4	2
COc1ccc(NC(=O)Nc2ccc(C(C)C)cc2)cc1	-1	-7	0	-3	/	/
COCC(=O)Nc1ccc2c(c1)[C@H]1C[C@@H](CC(=O)N3CCCCC3)O[C@@H](CO)[C@H]1O2	/	-7	-1	/	8[16.7 µM]	-4
O=C1Nc2ccc([N+](=O)[O-])cc2OC1CCN1CCN(Cc2ccc3c(c2)OCO3)CC1 (stereo unspecified)	0	/	-2	8	153*	-4
CCC(=O)Nc1ccc(C(=O)Nc2cccc(C)n2)cc1	-2	0	/	-2	218*	0
N#C[C@H]1[C@H](c2ccccc2)[C@@H](CO)N1C(=O)Cc1ccccn1	/	6	2	/	/	3
CCc1ccc(N2CC(C(=O)Nc3ccccc3N3CCCC3)CC2=O)cc1 (stereo unspecified)	/	/	9.2*	/	7	-5
COc1ccc(C)cc1S(=O)(=O)NCCN1CCOCC1	-2	2	0	0	16	-2
COc1ccc(OC)c(C(=O)/C=C/c2ccccc2C(F)(F)F)c1	0	-10	/	5	9	46*
CC(C)(C)c1nnc(N/N=C/c2ccccc2O)n(N)c1=O	-1	60*	/	-5	-6	2
Cc1[nH]c(=S)[nH]c(=O)c1Cc1c(O)ccc2ccccc12	-1	12	0	-3	134*	-6
N/C(=N\O)c1ccccc1-n1cccc1	0	0	2	3	-2	21
Cc1ccc(NC(=O)NNC(=O)Cn2nc(-c3ccccc3)c(-c3ccccc3)c(C#N)c2=O)cc1	0	0	/	-7	104*	6
CC(C)CC#Cc1ccc([C@H]2[C@@H](CO)N3C(=O)CN(C(=O)Nc4ccc(F)cc4)C[C@@H]23)cc1	/	/	-1	/	/	10
O=C(NCCCn1ccnc1)c1ccccc1Cl	1	-5	-1	-5	2	8
COc1ccc(/C=N/Nc2nnc(C)n2N)cc1OC(C)=O	0	1	0	-2	0	15
CC(=O)N1CN(CCCn2ccnc2)Cc2c1sc1c2CCCC1	0	18	/	-1	-7	1
COc1ccc(-c2nn(CCC#N)cc2/C=N/O)cc1OC	9	0	2	58*	/	1
CC(=O)Nc1ccc2c(c1)C(=O)N(C)[C@@H]1CC[C@@H](CC(=O)NC3CCCCC3)O[C@H]1CO2	/	-30	-2	/	33[16.7 µM]	2

From PubChem
